Test results reported in ChEMBL document CHEMBL3779826, “Converting maslinic acid into an effective inhibitor of acylcholinesterases” (Eur J Med Chem, 2015).

How the values were obtained:
[1] = molecular target: Acetylcholinesterase (Electrophorus electricus) (UniProt O42275); assay: Mixed type inhibition of Electrophorus electricus AChE by Lineweaver-Burk plot analysis
Summary of the method: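 Ellman kinetics at 30 °C in pH 8.0 Tris-HCl with DTNB. Enzyme plus inhibitor (3 concentrations and a water blank) was preincubated for 20 min, then ATChI was added at 0.9375, 0.625, 0.325 or 0.1875 mM. A415 was read every minute for 30 min, in triplicate. Mode, Ki and Ki' came from Lineweaver-Burk, Dixon and Cornish-Bowden plots.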

Acetylcholinesterase = Acetylcholinesterase (Electrophorus electricus, UniProt O42275); assay: Inhibition of Electrophorus electricus AChE using acetylthiocholine iodide as substrate preincubated for 20mins before the addition of substrate by Ellman's method; conditions: for Ki: read-out: Ki
Sequence of Acetylcholinesterase (O42275 whole entry): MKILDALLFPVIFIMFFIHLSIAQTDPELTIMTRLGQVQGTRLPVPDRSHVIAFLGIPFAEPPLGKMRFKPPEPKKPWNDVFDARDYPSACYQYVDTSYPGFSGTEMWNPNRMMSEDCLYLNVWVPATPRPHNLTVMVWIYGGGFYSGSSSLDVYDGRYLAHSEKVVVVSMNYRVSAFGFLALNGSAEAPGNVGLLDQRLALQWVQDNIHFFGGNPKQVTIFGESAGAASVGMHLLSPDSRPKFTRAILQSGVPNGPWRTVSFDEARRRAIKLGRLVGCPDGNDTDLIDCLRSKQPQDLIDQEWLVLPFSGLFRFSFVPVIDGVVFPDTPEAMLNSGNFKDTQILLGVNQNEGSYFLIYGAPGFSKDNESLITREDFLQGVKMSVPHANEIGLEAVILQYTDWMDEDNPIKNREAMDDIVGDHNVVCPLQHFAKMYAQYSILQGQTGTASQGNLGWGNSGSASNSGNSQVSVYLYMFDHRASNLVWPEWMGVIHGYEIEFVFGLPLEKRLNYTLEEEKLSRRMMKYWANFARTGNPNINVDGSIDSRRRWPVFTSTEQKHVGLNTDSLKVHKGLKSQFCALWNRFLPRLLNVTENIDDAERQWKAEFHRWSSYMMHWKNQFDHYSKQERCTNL

Cholinesterase = Cholinesterase (Equus caballus, UniProt P81908); assay: Inhibition of equine serum BChE using butyrylthiocholine iodide as substrate preincubated for 20mins before the addition of substrate by Ellman's method; conditions: for Ki: read-out: Ki
Sequence of Cholinesterase (P81908 whole entry): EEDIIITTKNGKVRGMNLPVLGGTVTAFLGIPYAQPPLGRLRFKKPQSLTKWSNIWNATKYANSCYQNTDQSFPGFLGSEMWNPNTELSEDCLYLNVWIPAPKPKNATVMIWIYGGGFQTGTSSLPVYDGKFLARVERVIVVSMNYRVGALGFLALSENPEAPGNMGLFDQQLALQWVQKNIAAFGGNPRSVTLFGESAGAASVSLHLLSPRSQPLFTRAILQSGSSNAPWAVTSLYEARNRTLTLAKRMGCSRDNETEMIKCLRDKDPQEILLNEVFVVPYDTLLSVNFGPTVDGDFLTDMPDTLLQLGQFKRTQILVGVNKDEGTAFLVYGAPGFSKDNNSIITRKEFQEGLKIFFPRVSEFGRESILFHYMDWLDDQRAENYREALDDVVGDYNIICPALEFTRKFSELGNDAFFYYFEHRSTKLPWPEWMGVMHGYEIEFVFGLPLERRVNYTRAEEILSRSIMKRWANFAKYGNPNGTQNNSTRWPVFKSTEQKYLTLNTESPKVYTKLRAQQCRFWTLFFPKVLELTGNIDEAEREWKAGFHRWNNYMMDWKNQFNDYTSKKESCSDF

[2] = molecular target: Acetylcholinesterase (Electrophorus electricus) (UniProt O42275); conditions: 40 uM
[3] = molecular target: Cholinesterase (Equus caballus) (UniProt P81908); assay: Inhibition of equine serum BChE at 40 uM using butyrylthiocholine iodide as substrate preincubated for 20mins before the addition of substrate by Ellman's method
Sequence of Cholinesterase (Equus caballus) (P81908 whole entry): as above
Summary of the method: (§1)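 Ellman assay: enzyme in Tris-HCl pH 8.0 with NaN3, plus DTNB (3 mM stock with NaCl and MgCl2), was preincubated with compound at 30 °C for 20 min. Thiocholine substrate was then added and absorbance at 415 nm recorded at 30 °C for 30 min at 1-min intervals, in triplicate. Residual DMSO below 0.5%.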

Candida antarctica [4] = assay: Inhibition of Candida antarctica lipase at 40 uM using 4-NA as substrate preincubated for 20 mins before the addition of substrate
Summary of the method: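 Candida antarctica lipase (stock 2.003 U/ml) in 50 mM Tris-HCl pH 8.0, preincubated with compound at 37 °C for 20 min. Reaction started with 4-NA; absorbance at 415 nm followed at 37 °C for 10 min at 1 min intervals. Relative inhibition taken as the ratio of linear-range slopes, compound over blank.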

[5] = molecular target: Carbonic anhydrase 2 (Bos taurus) (UniProt P00921); assay: Inhibition of bovine erythrocte carbonic anhydrase 2 at 40 uM
Sequence of Carbonic anhydrase 2 (Bos taurus) (P00921 2-260 limits assumed): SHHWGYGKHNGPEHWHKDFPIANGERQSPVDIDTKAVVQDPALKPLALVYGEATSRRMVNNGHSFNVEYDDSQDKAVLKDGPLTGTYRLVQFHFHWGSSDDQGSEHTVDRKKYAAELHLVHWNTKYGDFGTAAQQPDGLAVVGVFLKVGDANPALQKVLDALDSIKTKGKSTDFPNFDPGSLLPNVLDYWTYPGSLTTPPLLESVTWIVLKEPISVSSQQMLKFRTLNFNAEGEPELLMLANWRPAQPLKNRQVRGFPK

[6] = molecular target: Cholinesterase (Equus caballus) (UniProt P81908); assay: Mixed type inhibition of equine serum BChE by Lineweaver-Burk plot analysis
[7] = molecular target: Carbonic anhydrase 2 (Bos taurus) (UniProt P00921); assay: Inhibition of bovine erythrocte carbonic anhydrase 2 at 3 uM
[8] = molecular target: Acetylcholinesterase (Electrophorus electricus) (UniProt O42275); assay: Inhibition of Electrophorus electricus AChE at 3 uM using acetylthiocholine iodide as substrate preincubated for 20mins before the addition of substrate by Ellman's method; summary of the method: as §1
Candida antarctica [9] = assay: Inhibition of Candida antarctica lipase at 3 uM using 4-NA as substrate preincubated for 20 mins before the addition of substrate
Summary of the method: (§2)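 Candida antarctica lipase in 50 mM Tris-HCl pH 8.0 was preincubated with compound at 37 °C for 20 min. Reaction started with 4-NA ([…] as added). Absorbance at 415 nm was read kinetically at 37 °C for 10 min at 1-min intervals. Relative inhibition was taken as the ratio of linear-range slopes, compound over blank.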

[10] = molecular target: Cholinesterase (Equus caballus) (UniProt P81908); assay: Inhibition of equine serum BChE at 3 uM using butyrylthiocholine iodide as substrate preincubated for 20mins before the addition of substrate by Ellman's method; summary of the method: as §1
[11] = molecular target: Acetylcholinesterase (Electrophorus electricus) (UniProt O42275); conditions: 10 uM
[12] = molecular target: Cholinesterase (Equus caballus) (UniProt P81908); assay: Inhibition of equine serum BChE at 10 uM using butyrylthiocholine iodide as substrate preincubated for 20mins before the addition of substrate by Ellman's method; summary of the method: as §1
[13] = molecular target: Carbonic anhydrase 2 (Bos taurus) (UniProt P00921); assay: Inhibition of bovine erythrocte carbonic anhydrase 2 at 10 uM
Candida antarctica [14] = assay: Inhibition of Candida antarctica lipase at 10 uM using 4-NA as substrate preincubated for 20 mins before the addition of substrate; summary of the method: as §2
[15] = Cytotoxic activity against mouse NIH/3T3 cells by SRB assay; type: cell-based; conditions: NIH3T3
Summary of the method: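 Mouse embryonic fibroblasts grown as monolayers in RPMI 1640 with 10% heat-inactivated FBS and penicillin/streptomycin at 37 °C under 5% CO2. Cytotoxicity read by photometric sulforhodamine-B microculture colorimetric assay, reported as IC50.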

Sequence of Acetylcholinesterase (Electrophorus electricus) (O42275 24-633 limits assumed): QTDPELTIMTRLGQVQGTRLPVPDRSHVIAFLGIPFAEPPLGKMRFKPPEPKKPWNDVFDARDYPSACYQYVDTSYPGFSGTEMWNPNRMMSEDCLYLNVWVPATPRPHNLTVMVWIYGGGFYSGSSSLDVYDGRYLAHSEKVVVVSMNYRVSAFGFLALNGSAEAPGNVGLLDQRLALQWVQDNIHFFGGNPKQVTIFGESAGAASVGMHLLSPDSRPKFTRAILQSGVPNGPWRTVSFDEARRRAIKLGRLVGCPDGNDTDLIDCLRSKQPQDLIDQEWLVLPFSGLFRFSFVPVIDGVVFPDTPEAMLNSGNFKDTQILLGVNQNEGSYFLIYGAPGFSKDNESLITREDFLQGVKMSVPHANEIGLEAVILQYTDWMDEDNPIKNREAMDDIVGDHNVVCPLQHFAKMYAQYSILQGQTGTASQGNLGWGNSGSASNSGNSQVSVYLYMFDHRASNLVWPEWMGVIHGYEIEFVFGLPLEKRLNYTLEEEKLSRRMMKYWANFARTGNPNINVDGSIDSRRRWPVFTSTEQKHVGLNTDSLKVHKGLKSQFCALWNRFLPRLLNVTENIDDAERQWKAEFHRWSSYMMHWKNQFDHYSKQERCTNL

CC1(C)CC[C@]2(C(=O)OCCC#CCl)CC[C@]3(C)C(=CC[C@@H]4[C@@]5(C)C[C@@H](O)[C@H](O)C(C)(C)[C@@H]5CC[C@]43C)[C@@H]2C1
Kiuc [1]: 14.8 µM | IC50 (Acetylcholinesterase): 6.57 µM | Ki (Acetylcholinesterase): 5.71 µM | Ki (Cholinesterase): > 6 µM

CC1(C)CC[C@]2(C(=O)O)CC[C@]3(C)C(=CC[C@@H]4[C@@]5(C)C[C@@H](OC(=O)CCl)[C@H](OC(=O)CCl)C(C)(C)[C@@H]5CC[C@]43C)[C@@H]2C1
Kiuc [1]: 19.8 µM | IC50 (Acetylcholinesterase): 15.1 µM | Ki (Acetylcholinesterase): 13.1 µM

CC1(C)CC[C@]2(C(=O)OC/C=C\CCl)CC[C@]3(C)C(=CC[C@@H]4[C@@]5(C)C[C@@H](O)[C@H](O)C(C)(C)[C@@H]5CC[C@]43C)[C@@H]2C1
inhibition [2]: 79% | inhibition [3]: 7% | Kiuc [1]: 9.38 µM | inhibition (Candida antarctica [4]): 0% | inhibition [5]: 1% | IC50 (Acetylcholinesterase): 17.6 µM | Ki (Acetylcholinesterase): 22.5 µM | Ki (Cholinesterase): > 80 µM

CC1(C)CC[C@]2(C(=O)O)CC[C@]3(C)C(=CC[C@@H]4[C@@]5(C)C[C@H](O)[C@H](O)C(C)(C)[C@@H]5CC[C@]43C)[C@@H]2C1 [AUGUSTIC ACID]
Ki (Acetylcholinesterase): > 30 µM | Kiuc [6]: 10.6 µM | IC50 (Cholinesterase): 16.6 µM | Ki (Cholinesterase): 35.6 µM

C=CCCOC(=O)[C@]12CCC(C)(C)C[C@H]1C1=CC[C@@H]3[C@@]4(C)C[C@@H](O)[C@H](O)C(C)(C)[C@@H]4CC[C@@]3(C)[C@]1(C)CC2
Kiuc [1]: 11.5 µM | IC50 (Acetylcholinesterase): 6.25 µM | Ki (Acetylcholinesterase): 3.31 µM | Ki (Cholinesterase): > 10 µM

CC1(C)CC[C@]2(C(=O)OCCCCl)CC[C@]3(C)C(=CC[C@@H]4[C@@]5(C)C[C@@H](O)[C@H](O)C(C)(C)[C@@H]5CC[C@]43C)[C@@H]2C1
Kiuc [1]: 3.45 µM | IC50 (Acetylcholinesterase): 4.07 µM | Ki (Acetylcholinesterase): 8.76 µM | Ki (Cholinesterase): > 6 µM

COC(=O)[C@]12CCC(C)(C)C[C@H]1C1=CC[C@@H]3[C@@]4(C)C[C@@H](O)[C@H](OS(N)(=O)=O)C(C)(C)[C@@H]4CC[C@@]3(C)[C@]1(C)CC2
Kiuc [1]: 38.6 µM | IC50 (Acetylcholinesterase): 21.3 µM | Ki (Acetylcholinesterase): 20.5 µM | Ki (Cholinesterase): > 20 µM

CC1(C)CC[C@]2(C(=O)OCCCBr)CC[C@]3(C)C(=CC[C@@H]4[C@@]5(C)C[C@@H](O)[C@H](O)C(C)(C)[C@@H]5CC[C@]43C)[C@@H]2C1
inhibition [2]: 39% | inhibition [3]: 16% | Kiuc [1]: 24.4 µM | inhibition (Candida antarctica [4]): 18% | inhibition [5]: 1% | IC50 (Acetylcholinesterase): 31.2 µM | Ki (Acetylcholinesterase): 34.9 µM | Ki (Cholinesterase): > 80 µM

CCCCCCOC(=O)[C@]12CCC(C)(C)C[C@H]1C1=CC[C@@H]3[C@@]4(C)C[C@@H](O)[C@H](O)C(C)(C)[C@@H]4CC[C@@]3(C)[C@]1(C)CC2
Kiuc [1]: 5.11 µM | inhibition [7]: 0% | inhibition [8]: 62% | IC50 (Acetylcholinesterase): 4.38 µM | Ki (Acetylcholinesterase): 4.78 µM | inhibition (Candida antarctica [9]): 0% | inhibition [10]: 0% | Ki (Cholinesterase): > 6 µM

CC(=O)O[C@@H]1C[C@]2(C)[C@H]3CC=C4[C@@H]5CC(C)(C)CC[C@]5(C(=O)NCc5ccccc5)CC[C@@]4(C)[C@]3(C)CC[C@H]2C(C)(C)[C@H]1OC(C)=O
Kiuc [1]: 39.4 µM | IC50 (Acetylcholinesterase): 29.4 µM | Ki (Acetylcholinesterase): 16.2 µM

CC1(C)CC[C@]2(C(=O)OCCCI)CC[C@]3(C)C(=CC[C@@H]4[C@@]5(C)C[C@@H](O)[C@H](O)C(C)(C)[C@@H]5CC[C@]43C)[C@@H]2C1
inhibition [11]: 51% | Kiuc [1]: 13.4 µM | inhibition [12]: 0% | IC50 (Acetylcholinesterase): 10.3 µM | Ki (Acetylcholinesterase): 6.01 µM | inhibition [13]: 6% | Ki (Cholinesterase): > 20 µM | inhibition (Candida antarctica [14]): 0%

CCOC(=O)[C@]12CCC(C)(C)C[C@H]1C1=CC[C@@H]3[C@@]4(C)C[C@@H](O)[C@H](O)C(C)(C)[C@@H]4CC[C@@]3(C)[C@]1(C)CC2
Kiuc [1]: 4.67 µM | IC50 (Acetylcholinesterase): 4.68 µM | Ki (Acetylcholinesterase): 3.49 µM | Ki (Cholinesterase): > 14 µM

CC1(C)CC[C@]2(C(=O)OCCCO)CC[C@]3(C)C(=CC[C@@H]4[C@@]5(C)C[C@@H](O)[C@H](O)C(C)(C)[C@@H]5CC[C@]43C)[C@@H]2C1
Kiuc [1]: 13.7 µM | IC50 (Acetylcholinesterase): 13.8 µM | Ki (Acetylcholinesterase): 20.1 µM | Ki (Cholinesterase): > 10 µM

CCCOC(=O)[C@]12CCC(C)(C)C[C@H]1C1=CC[C@@H]3[C@@]4(C)C[C@@H](O)[C@H](O)C(C)(C)[C@@H]4CC[C@@]3(C)[C@]1(C)CC2
Kiuc [1]: 15.4 µM | inhibition [7]: 0% | inhibition [8]: 56% | IC50 (Acetylcholinesterase): 8.76 µM | Ki (Acetylcholinesterase): 16.9 µM | inhibition (Candida antarctica [9]): 0% | inhibition [10]: 0% | Ki (Cholinesterase): > 6 µM

CC1(C)CC[C@]2(C(=O)O)CC[C@]3(C)C(=CC[C@@H]4[C@@]5(C)C[C@H](OC(=O)CCl)[C@H](OC(=O)CCl)C(C)(C)[C@@H]5CC[C@]43C)[C@@H]2C1
Kiuc [1]: 9.36 µM | IC50 (Acetylcholinesterase): 6.6 µM | Ki (Acetylcholinesterase): 6.85 µM

CC1(C)CC[C@]2(C(=O)OCc3ccc(Cl)cc3Cl)CC[C@]3(C)C(=CC[C@@H]4[C@@]5(C)C[C@@H](O)[C@H](O)C(C)(C)[C@@H]5CC[C@]43C)[C@@H]2C1
Kiuc [1]: 9.24 µM | inhibition [7]: 0% | IC50 [15]: 17.3 µM | inhibition [8]: 43% | IC50 (Acetylcholinesterase): 4.63 µM | Ki (Acetylcholinesterase): 2.03 µM | inhibition (Candida antarctica [9]): 0% | inhibition [10]: 0% | Ki (Cholinesterase): > 6 µM

CC1(C)CC[C@]2(C(=O)OCC3CCCCC3)CC[C@]3(C)C(=CC[C@@H]4[C@@]5(C)C[C@@H](O)[C@H](O)C(C)(C)[C@@H]5CC[C@]43C)[C@@H]2C1
Kiuc [1]: 2.67 µM | IC50 (Acetylcholinesterase): 3.87 µM | Ki (Acetylcholinesterase): 10 µM | Ki (Cholinesterase): > 14 µM

CC1(C)CC[C@]2(C(=O)O)CC[C@]3(C)C(=CC[C@@H]4[C@@]5(C)C[C@@H](O)[C@H](O)C(C)(C)[C@@H]5CC[C@]43C)[C@@H]2C1 [MASLINIC ACID]
IC50 [15]: 16.6 µM | Ki (Acetylcholinesterase): > 100 µM | Ki (Cholinesterase): > 100 µM

CC1(C)CC[C@@]2(C(=O)OCc3ccc([N+](=O)[O-])cc3)CC[C@@]3(C)C(=CC[C@H]4[C@]5(C)C[C@H](O)[C@@H](O)C(C)(C)[C@H]5CC[C@@]43C)[C@H]2C1 (single isomer, unassigned)
Kiuc [1]: 7.22 µM | IC50 (Acetylcholinesterase): 7.41 µM | Ki (Acetylcholinesterase): 6.14 µM | Ki (Cholinesterase): > 4 µM

COc1ccc(COC(=O)[C@]23CCC(C)(C)C[C@H]2C2=CC[C@@H]4[C@@]5(C)C[C@@H](O)[C@H](O)C(C)(C)[C@@H]5CC[C@@]4(C)[C@]2(C)CC3)cc1
Kiuc [1]: 69.6 µM | Ki (Acetylcholinesterase): 6.49 µM | Ki (Cholinesterase): > 100 µM

C#CCCOC(=O)[C@]12CCC(C)(C)C[C@H]1C1=CC[C@@H]3[C@@]4(C)C[C@@H](O)[C@H](O)C(C)(C)[C@@H]4CC[C@@]3(C)[C@]1(C)CC2
Kiuc [1]: 32.5 µM | IC50 (Acetylcholinesterase): 11.7 µM | Ki (Acetylcholinesterase): 6.76 µM | Ki (Cholinesterase): > 20 µM
